Laboratory results published in ChEMBL document CHEMBL1134905, “Thiourea-based gemfibrozil analogues as HDL-elevating agents” (2002).

Assays:
Format in all cases: functional
Rattus norvegicus [1] = assay: Percentage change in total triglycerides was determined in vivo in male Sprague-Dawley rats
How it was run: (§1)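 Compounds given in the diet to groups of six rats for 8 days, after a 7-day lead-in; dose expressed as mg/kg/day. At termination, rats anesthetized with CO2 and bled from the carotid artery, and serum separated. Values are % change or ratio versus gemfibrozil (set = 1), each relative to an untreated control group; significance P < 0.05.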

Rattus norvegicus [2] = assay: Percentage change in total cholesterol was determined in vivo in male Sprague-Dawley rats; how it was run: as §1
Rattus norvegicus [3] = assay: In vivo biological activity against Apo A-I relative to gemfibrozil in male Sprague-Dawley rats; how it was run: as §1
Rattus norvegicus [4] = assay: In vivo biological activity against HDL relative to gemfibrozil in male Sprague-Dawley rats; how it was run: as §1
Rattus norvegicus [5] = assay: Dose administered for testing biological activity in vivo in male Sprague-Dawley rats; how it was run: as §1

SMILES	Change (Rattus norvegicus [1]) [%]	Change (Rattus norvegicus [2]) [%]	Activity (Rattus norvegicus [3])	Activity (Rattus norvegicus [4])	Dose (Rattus norvegicus [5]) [mg/kg/day]
Cc1ccc(Cl)cc1/N=C(\S)NCC(C)(C)C(N)=O	-49	-3	1.15	0.57	41
Cc1ccc(Cl)cc1/N=C(\S)NCCO	-56	40	1.06	0.61	52
Cc1ccc(Cl)cc1NC(=O)NCC(C)(C)C(=O)O	-21	74	0.32	0.36	73
Cc1ccc(C)c(N/C(S)=N/CC(C)(C)C(=O)O)c1	69	73	0.93	0.54	78
COc1ccc(Cl)cc1/N=C(\S)NCC(C)(C)C(=O)O	-28	9	0.27	0.62	77
Cc1ccc(Cl)cc1/N=C(\S)N1CCCC(C)(C(=O)O)C1 (stereo not given)	15	14	-0.16	0.33	81
Cc1ccc(Cl)cc1/N=C(\S)NCC1(C(=O)O)CCC1	-39	36	0.49	1.19	76
COC(=O)C(C)(C)C/N=C(\S)Nc1cc(Cl)ccc1C	-12	-12	1.81	0.93	74
Cc1ccc(Cl)cc1/N=C(\S)NCC1(C(=O)O)CCCC1	-61	41	0.55	1.09	67
Cc1ccc(Cl)cc1/N=C(\S)NCC1(C(=O)O)CCCCC1	-54	21	0.32	0.73	88
Cc1ccc(C)c(OCCCC(C)(C)C(=O)O)c1 [GEMFIBROZIL]	-43	-23	1	1	46
